Compound activity as filed in PubChem.
Rows were chosen to be rich in hits. Some 3.5% of all compounds tested hit in one or more screens of this group.
MrgX1 antag – antagonists of human MrgX1 receptor, primary screen, HEK293 cells, Fluo-4 calcium flux. BAM8-22 antagonism; active compounds read low. B-score at 10 µM. actives 1.3% (n = 310,000). AID 588676, 2011;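 active means calcium-response B-score plate-corrected more than 3 library SD below zero, starting fluorescence within 5 deviations, no agonist response on first addition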;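 further: peak minus trough fluorescence over baseline after final BAM8-22 challenge near maximal dose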
MrgX1 allo act – positive allosteric modulators of MrgX1, primary screen, HEK293 cells, Fluo-4 calcium flux; Mas-related G-protein coupled receptor member X1 (Homo sapiens), Q96LB2; FDSS; active compounds read high; B-score at 10 µM; actives 0.63% (n = 310,000); AID 588675, 2011;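 active means plate-corrected calcium response at least 3 library SD above typical, normal starting fluorescence, not activating the receptor alone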;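 further: compound read alongside a low EC10 to EC30 dose of BAM8-22 agonist; peak minus trough fluorescence over baseline measured at the second addition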
MrgX1 agonist – agonists of human MrgX1 receptor, primary screen, HEK293 cells, Fluo-4 calcium flux. Mas-related G-protein coupled receptor member X1 (Homo sapiens), Q96LB2. Fluo-4 calcium fluorescence, agonist mode; active compounds read high. B-score at 10 µM. actives 0.44% (n = 310,000). AID 588627, 2011;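 active means calcium response B-score plate-corrected fluorescence ratio at least 3 library SD, with starting fluorescence B-score inside 5 SD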
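Material: MrgX1-expressing HEK293 cells; input: 15,000 cells per well; doses: test compound given as first of three sequential additions; schedule: overnight plating before 1 h dye loading; technique: Fluo-4 NW calcium-flux fluorescence, kinetic read; evaluation: baseline-normalised fluorescence change ratio, B-scored; control set: plate-wise positive and negative controls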
RGS4 block – RGS4 inhibitors, primary screen, cell-based, HEK293 M3R inducible RGS4, calcium flux. Regulator of G-protein signaling 4 (Homo sapiens), P49798. B-score at 10 µM. actives 0.45% (n = 310,000). Fluo-4 calcium flux; active compounds read high; triggered by carbachol at its EC20;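 active means B-score, a plate-corrected calcium signal, over three deviations above library mean, with baseline fluorescence within five deviations of library mean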;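 further: RGS4 expression induced by doxycycline in cells with stable M3 receptor; B-score is computed from the integrated fluorescence ratio over baseline after carbachol; higher B-score means a larger calcium signal and so more RGS4 inhibition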
Target sequence (P49798 whole entry, looked up): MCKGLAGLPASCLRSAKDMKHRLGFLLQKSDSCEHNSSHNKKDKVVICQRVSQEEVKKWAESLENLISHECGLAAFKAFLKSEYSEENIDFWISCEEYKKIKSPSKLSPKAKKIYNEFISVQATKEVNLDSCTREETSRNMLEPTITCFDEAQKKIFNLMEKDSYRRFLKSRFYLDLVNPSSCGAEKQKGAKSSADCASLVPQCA
RGS4 pot – RGS4 potentiators or activators, primary screen, cell-based, HEK293 M3R inducible RGS4, calcium flux | actives 0.92% (n = 310,000) | B-score at 10 µM | carbachol calcium flux Fluo4; active compounds read low;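 active means B-score of the integrated calcium signal more than 4 SD below the library mean, with starting fluorescence not abnormally high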;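 further: negative B-score means reduced calcium response which marks RGS4 activation or potentiation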
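System – HEK293 FlpIn-TREx cells, stable M3R, doxycycline-inducible RGS4 · Reagent – ECmax carbachol challenge · Times – compound preincubation 20 min at room temperature before agonist · Technique – Fluo4 fluorescence kinetic imaging of calcium · Measure – B score of integrated Fluo4 ratio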
RGS4 block valid – enhanced carbachol calcium response, M3R/RGS4 cells, RGS4 inhibitor project, cell-based, validation screen, HEK293 M3R/RGS4, calcium flux; actives 65% (n = 1,700); carbachol calcium Fluo-4 fluorescence; carbachol added at its EC20; 0 = buffer wells, 100 = carbachol control; shares compounds with RGS4 block; calcium response, % at 10 µM;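 active means duplicate-averaged calcium response above the buffer-only control mean plus 5 SD of those controls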;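 further: integrated fluorescence ratio F max minus min over baseline F0; higher response in RGS4-induced cells means RGS4 inhibition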
RGS4 uninduced – carbachol calcium response in non-induced M3R cells, confirmation, counter-screen for RGS4 inhibitor project, cell-based, HEK293 M3R | shares compounds with RGS4 block | carbachol calcium Fluo-4; submaximal (EC20) carbachol stimulus; buffer wells 0%, carbachol control wells 100% | activity (percent), % at 10 µM | actives 20% (n = 1,900) | AID 493000, 2010; call rule not given here;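 further: RGS4 induction absent so cells express M3R without RGS4; higher means more calcium signal and flags a non-specific hit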
M3R basal Ca ctr – second RGS4 inhibitor counter-screen in uninduced cells lacking carbachol; shares compounds with RGS4 block; HEK293 M3R/RGS4 non-induced, Fluo-4 calcium, no carbachol; normalised: buffer wells 0%, carbachol wells 100%; calcium response (agonist-mode artifact), % at 10 µM; actives 22% (n = 1,900);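 active means duplicate-averaged calcium rise in uninduced cells above buffer wells' mean plus 5 SD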
* marks the source's active call; other numbers are inactive results; i = inactive; nt = no result shown.

SMILES	MrgX1 antag	MrgX1 allo act	MrgX1 agonist	RGS4 block	RGS4 pot	RGS4 block valid	RGS4 uninduced	M3R basal Ca ctr
CC1(C)CC(NC(=O)c2coc(=O)c(Br)c2)CC(C)(C)N1	i	i	i	4.7*	i	17%*	i	i
CN(C)/C=C/C(=O)c1ccc(N2CCN(c3ncc(C(F)(F)F)cc3Cl)CC2)cc1	i	i	i	i	i	nt	nt	nt
O=C(Nc1ccc2nc3ccccc3nc2c1)c1ccccc1	i	i	i	i	i	nt	nt	nt
CCOc1c(Br)cc(/C=C2\N=C(C)OC2=O)cc1Br	i	i	i	4.7*	i	66%*	37%*	i
COc1ccc(Nc2nnc(-c3ccc(C)cc3)c3ccccc23)cc1C(=O)N1CCCCC1	i	i	i	i	i	nt	i	i
CCCCn1c(N)c(N(CC(C)C)C(=O)c2ccc(S(=O)(=O)N3CCC(C)CC3)cc2)c(=O)[nH]c1=O	i	i	i	i	i	nt	nt	nt
O=c1[nH]c(NNC(=S)NCc2ccccc2)nc2c1C1(CCCCC1)Cc1ccccc1-2	i	i	i	13*	i	30%*	i	i
CCCN1C(=O)/C(=C/c2ccc(C)s2)SC1=Nc1ccc(OC)cc1	i	i	i	i	i	nt	nt	nt
Cc1ccc(C)c(NS(=O)(=O)c2ccc3c(c2)Cc2cc(S(=O)(=O)Nc4cc(C)ccc4C)ccc2-3)c1	i	i	i	nt	nt	nt	nt	nt
COc1ccc(/C=C2\SC(=S)N(CC3CCCO3)C2=O)cc1 (stereo not given)	i	i	i	i	i	nt	nt	nt
FC(F)(F)c1ccccc1/C=N/n1c(COc2ccccc2)n[nH]c1=S	i	i	i	i	i	nt	nt	nt
N#Cc1ccc(/C=C/C(=O)c2cccnc2)cc1	i	i	i	19*	i	46%*	i	i
O=C(N/N=C/c1cc(Cl)cc([N+](=O)[O-])c1O)NC12CC3CC(CC(C3)C1)C2	i	i	i	9.1*	i	12%*	i	i
CC12COC3(C(=O)Nc4ccccc4F)CC1CCC32C (stereo not given)	i	i	i	i	i	nt	nt	nt
Cc1ccc(NCC(=O)N/N=C/c2cc(O)ccc2[N+](=O)[O-])cc1	i	i	i	5.2*	i	i	i	i
Cc1ccc(C2CC(c3ccccc3OC(F)F)Nc3ncnn32)cc1 (stereo not given)	i	i	i	i	i	nt	i	i
COC(=O)c1ccc(COc2ccccc2/C=C(\C#N)C(=O)Nc2c(C)cc(C)cc2C)cc1	i	i	i	i	i	i	i	i
COCCCNC(=O)c1cn(Cc2c(F)cccc2Cl)nn1	i	i	i	5.1*	i	i	i	i
O=C(c1ccco1)N1CCN(C(=O)c2cc(-c3ccncc3)nc3ccc(Br)cc23)CC1	i	i	i	i	i	nt	nt	nt
